GSK3 alpha inh: blockers of GSK3A enzyme activity – biochemical, luminescence, cell-free homogeneous, HTS, primary screen | AID 2650, 2010 | Glycogen synthase kinase-3 alpha (Homo sapiens), P49840 | inhibition, % at 10 µM | 320,000 tested, 0.1% active | GSK-3 alpha kinase, ADP-Glo luminescence, 60 min;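 active = more than half of replicates show inhibition above 20%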;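 note: GST-tagged GSK-3 alpha with peptide substrate and 25 µM ATP; 0% = DMSO neutral wells and 100% = GW8510 positive control wells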
Target sequence (P49840 whole entry, looked up): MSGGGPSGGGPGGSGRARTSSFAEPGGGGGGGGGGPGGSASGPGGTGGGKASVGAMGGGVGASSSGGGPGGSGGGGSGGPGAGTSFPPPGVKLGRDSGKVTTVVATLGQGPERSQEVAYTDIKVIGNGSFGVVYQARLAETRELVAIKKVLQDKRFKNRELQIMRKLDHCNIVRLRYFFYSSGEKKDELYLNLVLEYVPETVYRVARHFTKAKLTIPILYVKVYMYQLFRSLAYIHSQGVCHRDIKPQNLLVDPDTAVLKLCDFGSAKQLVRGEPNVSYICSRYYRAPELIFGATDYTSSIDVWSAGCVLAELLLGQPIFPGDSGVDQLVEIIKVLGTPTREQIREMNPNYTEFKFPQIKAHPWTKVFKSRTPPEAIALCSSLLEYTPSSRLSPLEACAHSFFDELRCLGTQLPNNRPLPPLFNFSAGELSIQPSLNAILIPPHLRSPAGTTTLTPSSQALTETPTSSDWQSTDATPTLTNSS
TAG inh: inhibitors of triacylglycerol accumulation, primary screen, cell-based, uHTS, fluorescence, H9c2; H9c2 cells, Nile Red lipid (TAG) fluorescence; cells loaded with 200 µM oleic acid; inhibition, % at 12.5 µM; 230,000 tested, 0.66% active; AID 651582, 2012;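 active = pattern-corrected inhibition of lipid staining of at least 50% with the nuclear-stain viability signal not falling by more than 50%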;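 note: 0% = DMSO wells and 100% = triacsin C control wells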
GSK3B inh: human GSK3beta kinase inhibitors, primary screen, biochemical, cell-free homogeneous, HTS; GST-GSK3beta kinase, ADP-Glo luminescence, 60 min; hits give low values; activity score (negative = inhibition), % at 10 µM; 300,000 tested, 0.038% active;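 active = more than half of replicate wells score below -50%, meaning over 50% inhibition versus plate controls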;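 note: 0% = median DMSO wells and -100% = median GW8510 positive control wells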
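Test system: GST-fused GSK3beta enzyme, cell-free | Quantity: 1.6 ng GST-GSK3beta enzyme per well | Reagent: 25 µM ATP with peptide substrate | Schedule: 60 min enzyme reaction, room temperature | Signal: Luminescent ADP-Glo measurement of ADP formed | Read-out basis: Score relative to plate controls | Control set: DMSO and 20 µM GW8510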
LANA-H2A inh: blockers of LANA interaction with H2A/H2B – biochemical, FP readout, HTS, primary screen | AID 2629, 2010 | 320,000 tested, 0.6% active | cell-free LANA-H2A/H2B peptide, fluorescence polarization | inhibition, % (no concentration beside the values) | Protein LANA1 (Human herpesvirus 8 type P (isolate GK18)), Q9QR71; in the data active = inhibition mostly above about 10%, no sharp cut-off; inactive = mostly below about 6.7%
Lipid droplet: inhibitors of hepatocyte lipid droplet formation, primary screen, imaging, high-throughput imaging, BODIPY stain. AID 1656, 2009. 240,000 tested, 0.4% active. AML12 mouse hepatocytes, oleate lipid droplets. inhibition, % at 6.5 µM;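 active = lipid droplet intensity inhibited by at least 50%, with more than 500 cells counted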
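material = mouse AML12 hepatocyte cell line, fixed after treatment | also added = 100 µM oleic acid challenge | doses = compound at 6.5 µM only | schedule = overnight exposure | technique = Image-based BODIPY and DAPI two-channel analysis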
STK33 inh: inhibitors of purified STK33 kinase, primary screen, biochemical, ADP-Glo luminescence, homogeneous, cell-free | MBP phosphorylation | inhibition, % at 10 µM | 320,000 tested, 0.073% active | Serine/threonine-protein kinase 33 (Homo sapiens), Q9BYT3;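 active = inhibition at or above 25%, using the most active replicate where run in duplicate; inactive = inhibition below 25%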
Hep lipid conf: hepatocyte lipid droplet accumulation inhibitors, confirmation, imaging, AML12 mouse hepatocytes, single concentration, high-content. shares compounds with Lipid droplet. BODIPY lipid droplet imaging; droplets induced with 100 µM oleic acid. inhibition, % at 5.2 µM. 870 tested, 65% active;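 active = inhibition of lipid droplet metric at least 50%, with more than 300 cells in each of four replicates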;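 note: plate controls were DMSO with oleic acid for no effect and 5 µM Triacsin-C for full effect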
AML12 tox img: AML12 hepatocyte cytotoxicity, counter-screen for hepatic lipid droplet formation project, imaging, DAPI nuclear morphology imaging | 870 tested, 3% active | z-score at 5 µM | AML12 mouse hepatocytes; hits give high values; cells fed 100 µM oleate overnight | shares compounds with Lipid droplet; in the data active = z-score above about 6.3;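 note: compound exposure lasted overnight at 37 °C before fixation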
AML12 tox conf: AML12 hepatocyte cytotoxicity, confirmation, cytotoxicity control for hepatic lipid droplet formation project, cell-based, single concentration; shares compounds with Lipid droplet; AML12 mouse hepatocyte viability, ATP luminescence; cells loaded with 100 µM oleic acid; cytotoxicity, % at 50 µM; 530 tested, under 10 active; AID 463219, 2010;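 active = cytotoxicity above 50% in each of four replicates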;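 note: compound exposure lasted overnight at 37 °C before the ATP read; 0% = DMSO-treated cells and 100% = wells with no cells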
* marks the source's active call; other numbers are inactive results; / = no result given. Only some compounds are listed: those with a hit (about 1.3% of all), similar ones and a draw of the others.

SMILES	GSK3 alpha inh	TAG inh	GSK3B inh	LANA-H2A inh	Lipid droplet	STK33 inh	Hep lipid conf	AML12 tox img	others
CCCCCCn1c(N2CCN(c3ccccc3)CC2)nc2c1c(=O)[nH]c(=O)n2C	1	28	-4	4	58*	-4	93*	-1.2	AML12 tox conf=-11
O=C(Nc1ccccn1)c1cc(-c2cccc(Cl)c2)nc2ccccc12	-1	12	1	0	/	-1	/	/
O=C(CSc1nc2ccc(Nc3nc(N4CCOCC4)nc(N4CCOCC4)n3)cc2s1)N1CCOCC1	1	/	0	1	-1	-1	/	/
CN(C)CCNc1ncnc2c1sc1nc(N3CCCC3)c3c(c12)CC(C)(C)OC3	2	29	-3	3	8	-1	/	/
CCCCNC(=S)Nc1ccc2cn[nH]c2c1	/	/	1	/	7	/	/	/
CCCCCCCNC(=O)C1(CC2CC(c3ccc(Cl)cc3)=NO2)CCN(C(=O)c2cc(OCC)c(OCC)c(OCC)c2)CC1 (centres undefined)	-2	41	3	1	50*	-2	90*	-1.7	AML12 tox conf=-3
CN(CCOc1ccc(Cl)cc1)C(=O)C1=CC=CN2CCS(=O)(=O)N=C12	-2	2	/	-5	/	0	/	/
CCOc1ccc(CCNC(=O)CSCc2ccc(C)cc2)cc1OCC	-2	35	-3	-1	88*	-1	109*	-0.82
COc1ccc(-c2csc(NC(=O)c3ccc(OCC(=O)N4CCOCC4)c(OC)c3)n2)cc1OC	2	/	1	-1	71*	-1	96*	0.43	AML12 tox conf=25
CCCOc1ccc(C(=O)OCC(=O)NCCc2ccc(OCC)c(OCC)c2)cc1OC	-2	46	-5	6	88*	-2	110*	-0.66	AML12 tox conf=8
CCOc1ccc(CCNC(=O)CCC(=O)N2CCOc3ccc(C)cc32)cc1OCC	1	49	-2	-3	80*	0	112*	-1.1	AML12 tox conf=16
CCN(CC)C(=O)CSc1nc2cc(OC)c(OC)cc2c(=O)n1Cc1ccc(Cl)cc1	0	/	5	1	/	0	/	/
C/C(=N\NC(N)=O)c1ccc(-n2ccnc2)cc1	-1	7	3	-2	2	-1	/	/
CCCn1nc2cc(C(=O)NCc3ccc(OC(F)(F)F)cc3)ccc2c1OCC	-2	16	2	-3	67*	0	98*	-0.66	AML12 tox conf=6
CCCCN(C(=O)c1ccc(N2CCCC2=O)cc1)c1c(N)n(CC(C)C)c(=O)[nH]c1=O	-3	-24	/	-484	/	0	/	/
COc1cc(-c2nnc(SCC#CCO)o2)cc(OC)c1OC	/	/	3	-7	/	0	/	/
COc1cc2c(cc1OC)CN(CC(=O)Nc1ccc(C)c(C)c1)CC2	-4	/	0	4	56*	-1	-8	-0.2
Cc1ccc([N+](=O)[O-])cc1NC(=O)C(C)Sc1nnc(C)n1CC1CCCO1 (centres undefined)	2	/	/	-2	60*	0	18	-0.28
CCOc1ccc(CCNC(=O)COC(=O)/C=C/c2ccc(OC(F)F)c(OC)c2)cc1OCC	-3	33	5	3	/	-2	/	/
Nc1nnc(SCC(=O)NNC(=O)c2ccccc2)s1	/	8	/	/	/	/	/	/
Cc1cc(OCC(=O)NC2CC2)c2c(C)cc(=O)oc2c1	-1	/	1	13*	61*	1	-12	-0.82
CCOc1ccc(CCNC(=O)CCS(=O)(=O)c2ccc(OC)cc2)cc1OCC	-9	/	1	-22	84*	0	97*	-0.44	AML12 tox conf=10
Cc1ccc(S(=O)(=O)Oc2ccccc2/C=N/NC(N)=S)cc1	-1	/	-1	0	-8	-2	/	/
NC(=O)c1cccc(-c2ccnc3c2CC(C(=O)NCc2ccco2)O3)c1 (centres undefined)	/	39	/	/	/	/	/	/
CCOc1ccc(CCNC(=O)CCOc2cc(C)ccc2C)cc1OCC	-1	/	-2	-1	98*	0	111*	-0.47	AML12 tox conf=15
SMILES	GSK3 alpha inh	TAG inh	GSK3B inh	LANA-H2A inh	Lipid droplet	STK33 inh	Hep lipid conf	AML12 tox img	others
CC(=O)Nc1cccc(NC(=O)CSc2nc3ccccc3o2)c1	1	-3	-1	5	1	0	/	/
Cc1ccc(-n2nnnc2SCC(=O)Nc2ncc(Cc3ccccc3Cl)s2)cc1	2	/	-20	-3	79*	0	104*	0.26	AML12 tox conf=10
N=c1c(C(=O)NCCN2CCOCC2)cc2c(=O)n3ccccc3nc2n1CCCN1CCOCC1	-2	/	2	0	52*	1	16	-0.46
N=c1c(C(=O)NCCN2CCOCC2)cc2c(=O)n3ccccc3nc2n1Cc1ccc(F)cc1	2	/	1	8	-23	-2	/	/
CSCCC(NS(=O)(=O)c1cc(C(=O)O)ccc1Cl)C(=O)O (centres undefined)	-3	0	-1	-2	4	0	/	/
C=CCn1c(SC(C)C#N)nc2sc(CC)cc2c1=O (centres undefined)	0	-13	-2	6	3	-2	/	/
CN(C)c1ccc(C2N3CC4(C)CN2CC(C)(C3)C4O)cc1 (centres undefined)	-1	-8	1	4	/	-1	/	/
COC(=O)c1[nH]c2ccc(C)cc2c1NC(=O)C1=COCCO1	0	-8	3	0	18	-2	/	/
CC(C)Oc1ccc(C(=O)OC(C)C(=O)Nc2nc(-c3cccc([N+](=O)[O-])c3)cs2)cc1 (centres undefined)	-6	/	4	-3	91*	0	97*	0.34	AML12 tox conf=10
CC(C)CCNC(=O)c1ccc2c(c1)N(C)C(=O)c1ccccc1S2	-1	/	-4	-5	87*	0	87*	0.81

High-throughput results: PubChem, several laboratories
